Experimental data: ChEMBL document CHEMBL1155578, “In vitro antiinflammatory effects of neolignan woorenosides from the rhizomes of Coptis japonica” (J Nat Prod, 2000)

How the values were obtained:
[1] = Inhibition of IL2-dependent mouse CTLL2 cell proliferation after 48 hrs by MTT assay; format: functional, cell-based; details: CTLL-2, 48 h
Procedure, shortened: (§1)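 CTLL-2 cells were washed free of IL-2 and FBS, then resuspended at 5×10^5 cells/mL in growth medium without IL-2. They were incubated with compounds plus IL-2 (50 U/mL) for 48 h at 37 °C and 5% CO2. Proliferation was read by MTT assay. Results are mean ± SEM of four observations.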

RAW264.7 [2] = experiment: Antiinflammatory activity against mouse RAW264.7 cells assessed as inhibition of LPS-induced TNFalpha production after 4 hrs by ELISA; format: functional, cell-based; details: RAW264.7, 4 h
Procedure, shortened: (§2)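 Compounds were dissolved in vehicle (propylene glycol/ethanol/DMSO), kept at ≤0.1% final, and added with LPS (1 µg/mL) for 4 h. Supernatant TNF-α was measured by mouse TNF-α ELISA. Results are mean ± SEM of four observations in triplicate.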

RAW264.7 [3] = experiment: Antiinflammatory activity against mouse RAW264.7 assessed as inhibition of IFN-gamma-induced NO production after 24 hrs; format: functional, cell-based; details: RAW264.7, 24 h
Procedure, shortened: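 RAW264.7 mouse macrophages kept in RPMI 1640 with 10% FBS and antibiotics, 37 °C, 5% CO2. Cells pre-cultured 18 h at 1×10^6 cells/mL, then given graded compound concentrations plus IFN-γ (50 U/mL) for 24 h. Supernatant nitrite read by Griess reagent (10 min, room temperature) at OD550, quantified against a sodium nitrite standard curve. Mean ± SEM, four separate observations in triplicate.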

RAW264.7 [4] = experiment: Antiinflammatory activity against mouse RAW264.7 assessed as inhibition of LPS-induced NO production after 24 hrs; format: functional, cell-based; details: RAW264.7, 24 h
Procedure, shortened: (§3)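 RAW264.7 cells were plated at 1×10^6 cells/mL and held 18 h. Compounds were then added with LPS (1 µg/mL) for lines 1 and 3, or IFN-γ (50 U/mL) for line 2, and incubated 24 h. Supernatant nitrite was measured with Griess reagent (10 min, room temperature) at OD550 against a sodium nitrite standard curve. Detection limit was 0.5 µM. Results are mean ± SEM of four observations run in triplicate.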

Splenocyte = experiment: Inhibition of Concanavalin A-stimulated cell proliferation in mouse splenocytes after 48 hrs by MTT assay; format: functional, cell-based
Procedure, shortened: (§4)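 Splenocytes came from BALB/c male mice (eight weeks old); red cells were lysed with NH4Cl-Tris. Cells were cultured at 5×10^6 cells/mL with Con A (1 µg/mL) and compounds for 48 h. Results are mean ± SEM of four observations.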

[5] = Antiinflammatory activity against mouse splenocytes assessed as inhibition of ConA-stimulated proliferation at 80 uM after 48 hrs by MTT assay; format: functional; details: Splenocyte; procedure, shortened: as §4
RAW264.7 [6] = experiment: Antiinflammatory activity against mouse RAW264.7 cells assessed as inhibition of LPS-induced TNFalpha production at 80 uM after 4 hrs by ELISA; format: functional; details: RAW264.7, 4 h
Procedure, shortened: as §2, with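 “RAW264.7 cells (2×10^6 cells/mL) were pre-incubated 18 h in RPMI 1640 with 10% FBS. Compounds” for “Compounds”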

SUP-T1 = experiment: Cytotoxicity against human Sup-T1 cells at 80 uM after 48 hrs by MTT assay; details: SUP-T1, 48 h
RAW264.7 [7] = experiment: Antiinflammatory activity against mouse RAW264.7 cells assessed as inhibition of IFN-gamma-induced NO production at 20 uM after 24 hrs; format: functional; design: scale not given: the % may be the effect or the level left; procedure, shortened: as §3
RAW264.7 [8] = experiment: Antiinflammatory activity against mouse RAW264.7 cells assessed as inhibition of LPS-induced NO production at 80 uM after 24 hrs; format: functional; details: RAW264.7, 24 h; procedure, shortened: as §3
[9] = Inhibition of IL2-dependent mouse CTLL2 cell proliferation at 80 uM after 48 hrs by MTT assay; format: functional; details: CTLL-2, 48 h; procedure, shortened: as §1

With CCCC(=O)Nc1ncnc2c1ncn2[C@@H]1O[C@@H]2COP(=O)(O)O[C@H]2[C@H]1OC(=O)CCC [BUCLADESINE] the IC50 [1] was 576 µM and the IC50 (RAW264.7 [2]) was 28.9 µM.

For COC(=O)[C@@H](N)CCCNC(=N)N[N+](=O)[O-] [L-NAME], the IC50 (RAW264.7 [3]) was 116 µM and the IC50 (RAW264.7 [4]) was 193 µM.

Work on N[C@H]1CONC1=O [LEVCYCLOSERINE] yielded an IC50 (Splenocyte) of 3.5 µM.

With CC(=O)CCCCn1c(=O)c2c(ncn2C)n(C)c1=O [PENTOXIFYLLINE] the IC50 (RAW264.7 [2]) was 247 µM.

Work on C[C@]12C=CC(=O)C=C1CC[C@@H]1[C@@H]2[C@@H](O)C[C@@]2(C)[C@H]1CC[C@]2(O)C(=O)CO [PREDNISOLONE] yielded an IC50 (RAW264.7 [2]) of 25.4 µM.

For C/C(O)=C(\C#N)C(=O)Nc1ccc(C(F)(F)F)cc1 [TERIFLUNOMIDE], the IC50 [1] was 11.2 µM and the IC50 (Splenocyte) was 6.7 µM.

In the case of COc1cc([C@@H]2Oc3c(OC)cc(/C=C/CO[C@@H]4O[C@H](CO)[C@@H](O)[C@H](O)[C@H]4O)cc3[C@H]2CO)cc(OC)c1OC [WOORENOSIDE I], the inhibition at 80 µM [5] is reported as 24.8%, the inhibition at 80 µM (RAW264.7 [6]) is reported as 15.4% and the inhibition at 80 µM (SUP-T1) is reported as 32.1%. For the same compound, the Activity (RAW264.7 [7]) was 8.5%, the inhibition at 80 µM (RAW264.7 [8]) was 34.7% and the inhibition at 80 µM [9] was -5.4%.
